# Yeast superoxide = reduction of superoxide in aged yeast, primary screen, HTS | S. cerevisiae aged cells, superoxide DHE fluorescence; active compounds read low | superoxide response (% of plate mean), % at 10 µM | hit rate 0.18% among 330,000;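 active = superoxide response under a set limit, about three screen SD below normal, cut at about 65% in these data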;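 note: yeast aged for seven days with compound at 30 °C before DHE staining; 100% = average MFI of all compound-treated wells on the plate with controls excluded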
# procasp3 activ = activators of human procaspase-3 D3A mutant, primary screen, biochemical, absorbance, PC-3 D3A mutant, single concentration; recombinant procaspase-3 D3A, Ac-DEVD-pNA absorbance 405 nm; activation, % at 8.5 µM; hit rate 0.11% among 330,000; AID 463141, 2010;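 active = activation above the mean of all tested compounds plus 3 SD, cut at about 21% in these data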;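 note: 0% = DMSO alone and 100% = DMSO wells spiked with extra 5 µM PC-3 D3A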
#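 Assay system – Procaspase-3 D3A mutant · Benchmarks – DMSO low control, extra-enzyme high control · Technique – 405 nm absorbance of p-nitroaniline, reads at 0 and 120 min · Doses – 8.5 µM nominal · Measure – % activation between DMSO and enzyme-spiked controls · Also added – Ac-DEVD-pNA chromogenic peptide substrate · Schedule – 1 h compound preincubation, 2 h substrate hydrolysis at 25 °C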
# LANA-H2A inh = blockers of LANA interaction with H2A/H2B – biochemical, FP readout, HTS, primary screen | Protein LANA1 (Human herpesvirus 8 type P (isolate GK18)), Q9QR71 | AID 2629, 2010 | inhibition, % (test concentration not listed) | hit rate 0.6% among 320,000 | cell-free LANA-H2A/H2B peptide, fluorescence polarization; in the data active = inhibition mostly above about 10%, no sharp cut-off; inactive = mostly below about 6.7%
# procasp7 counter = procaspase-7 activators, primary screen, counter-screen for procaspase-3 activator project, biochemical, absorbance, HTS, human; Caspase-7 (Homo sapiens), P55210; recombinant procaspase-7, Ac-DEVD-pNA absorbance 405 nm; D23A/D198A/D206A triple mutant, cannot self-cleave; scale: DMSO 0, 5 µM enzyme 100; activation, % at 8.5 µM; hit rate 0.093% among 330,000;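 active = percent activation above the screen-wide mean plus 3 SD, cut at about 25% in these data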
# Target sequence (P55210 whole entry D23A/D198A/D206A): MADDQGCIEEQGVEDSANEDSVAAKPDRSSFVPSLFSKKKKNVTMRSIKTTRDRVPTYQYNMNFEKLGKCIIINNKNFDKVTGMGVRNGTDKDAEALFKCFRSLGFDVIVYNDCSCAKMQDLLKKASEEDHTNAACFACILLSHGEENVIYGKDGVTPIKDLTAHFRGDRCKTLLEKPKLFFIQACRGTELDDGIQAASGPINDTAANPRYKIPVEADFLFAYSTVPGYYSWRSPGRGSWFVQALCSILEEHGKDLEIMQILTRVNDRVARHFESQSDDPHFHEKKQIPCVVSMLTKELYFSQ
#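 Detection: p-Nitroaniline absorbance at 405 nm, read at 0 and 120 min; system: Uncleavable procaspase-7 mutant enzyme; evaluation: % activation from two-timepoint absorbance difference, scaled to controls; times: 1 h enzyme–compound preincubation and 2 h substrate reaction, both 25 °C; buffer or medium: Zinc-free HEPES pH 7.4 with 300 mM NaCl, 0.01% Triton X-100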
# ASAP1 GAP inh = inhibitors of human ASAP1 ArfGAP activity, primary screen, biochemical, fluorescence polarization; hit rate 0.19% among 360,000; inhibition, % at 16.5 µM; ASAP1-stimulated ARF1 GTP hydrolysis, GDP FP detection; in the data active = inhibition above about 25%;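 note: 0% = vehicle with enzyme and substrate and 100% = no enzyme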
# Target sequence (Q9ULH1 325-724 limits assumed): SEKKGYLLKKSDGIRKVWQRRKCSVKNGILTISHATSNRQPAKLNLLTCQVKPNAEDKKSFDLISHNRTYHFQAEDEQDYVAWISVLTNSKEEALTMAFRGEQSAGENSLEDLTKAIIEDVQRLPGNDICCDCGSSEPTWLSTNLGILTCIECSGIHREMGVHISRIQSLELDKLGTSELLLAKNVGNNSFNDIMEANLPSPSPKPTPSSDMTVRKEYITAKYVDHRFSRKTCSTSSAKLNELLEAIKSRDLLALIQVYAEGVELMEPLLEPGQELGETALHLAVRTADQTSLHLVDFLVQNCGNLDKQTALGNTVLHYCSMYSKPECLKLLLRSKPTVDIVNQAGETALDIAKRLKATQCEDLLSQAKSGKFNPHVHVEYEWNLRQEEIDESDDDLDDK
# ARFGAP1 inh = inhibitors of rat ARFGAP1 GAP activity, primary screen, biochemical, fluorescence polarization, GDP tracer; ADP-ribosylation factor GTPase-activating protein 1 (Rattus norvegicus), Q62848; Arfgap1-stimulated ARF1 GTP hydrolysis, GDP FP detection; inhibition, % at 16.5 µM; hit rate 0.26% among 360,000;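 active = inhibition above a per-plate limit, mean inhibition of low control wells plus 3 SD, cut at about 25% in these data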;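 note: 0% = DMSO wells with enzyme and 100% = wells lacking Arfgap1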
#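 material = rat Arfgap1 catalytic domain, aa 1-136 | also added = human ARF1(Δ1-17)-GTP substrate | compound dosing = one concentration, 16.5 µM, DMSO 1.26% | times = GTP hydrolysis reaction 2 h at 25 °C | measured by = FP, GDP Alexa 633 tracer displaced from anti-GDP antibody, 620/688 nm | evaluation = percent inhibition of Arfgap1-stimulated GTP hydrolysis | replication = single well per compound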
# Active calls of the source: *; nt = no result given; + = active, no number; ! = a repeat was not active. Hits are enriched below; roughly 1.2% of the tested compounds scored in any of these assays.
SMILES,Yeast superoxide,procasp3 activ,LANA-H2A inh,procasp7 counter,ASAP1 GAP inh,ARFGAP1 inh
CCCCN(C)CCNC(=O)CN1C(=O)CSc2ccc(S(=O)(=O)N3CCCC3)cc21,91.3,1.6,19.4*,-4.6,1.6,-7.8
C[C@H]1CN([C@@H](C)CO)C(=O)c2cccc(NC(=O)Nc3ccc(C(F)(F)F)cc3)c2O[C@@H]1CN(C)S(=O)(=O)c1ccc(Cl)cc1,101.5,-1.4,14.8*,5.7,11.1,15.0
COc1ccc(-c2ccc3c(=O)cc(-c4ccsc4)oc3c2)cn1,99.3,-5.1,-6.6,-8.9,25.7*,36.3*
Cc1ccc(CNC(=O)Cn2c(=O)n(CC(=O)N3CCCCC3)c(=O)c3sccc32)cc1,94.9,0.4,4.0,4.7,4.8,7.9
C=CCNC(=O)c1sc(=S)n(-c2ccc(C(=O)OCC)cc2)c1N,121.7,-13.1,39.5*,-7.5,8.3,-4.1
CCOc1ccc(C(=O)Nc2ccc(S(=O)(=O)N3C[C@@H]4C[C@@H](C3)c3cccc(=O)n3C4)cc2)cc1,79.3,1.1,17.4*,5.8,20.0,0.9
COC(=O)C1=C(C)N(Cc2cccc(C(F)(F)F)c2)C(=NCc2cc(OC)c(OC)c(OC)c2)NC1c1cccc(C(F)(F)F)c1 (stereo not drawn),nt,nt,nt,nt,-2.4,-1.3
Cc1ccc(N(CC2=NCCN2)c2cccc(O)c2)cc1,100.9,7.2,22.6*!,-4.1,2.4,-4.7
C/C=C(\C)CN1CCC(n2nccc2NC(=O)c2ccc3c(c2)OCO3)CC1,100.1,5.5,74.7*,4.1,-2.5,3.2
COc1cc2sc3cc(NCC[C@@H]4CCCN4C)ccc3c(=O)c2cc1OC,97.2,-0.3,-1.8,0.6,20.1,26.6*
O=C(Nc1ccc(Cl)c(Cl)c1)Nc1cc(C(=O)NC2CC2)ccc1Cl,101.6,0.1,16.7*,-0.9,nt,nt
COC(=O)C1=C(C)N(C)C(=NCc2cccc(C(F)(F)F)c2)NC1c1ccccc1 (stereo not drawn),nt,nt,nt,nt,-8.4,-8.4
O=C(Nc1cc([N+](=O)[O-])ccc1Cl)C1CC1,105.0,-4.5,-3.7,0.1,-7.0,1.8
CCN1C(=NCC(C)C)N[C@@H](c2cccc(C(F)(F)F)c2)C(C(=O)OC)=C1C,97.7,2.1,13.1*,-10.1,-1.6,4.0
CCCCC(CC)COC(=O)CCCCC(=O)OCC(CC)CCCC (stereo not drawn),111.0,-3.5,46.1*,-12.4,5.0,12.0
O=C(C(=O)N1CCN(S(=O)(=O)c2ccccc2)CC1)c1cccc(C(F)(F)F)c1,nt,nt,nt,nt,-10.5,7.8
Cc1ccc(Cn2nnc(C(=O)Nc3cc(C)ccc3C)c2N)cc1,114.4,3.5,0.6,-2.0,-6.4,12.4
O=C(CSc1nnc(-c2ccc(F)cc2)o1)NC1CCCCC1,93.0,2.6,-2.4,8.4,1.2,-0.7
COC(=O)Cc1nnn2c1CC(OC)c1ccccc1-2 (stereo not drawn),nt,nt,nt,nt,-6.9,12.0
CC(=O)Nc1cccc(N)c1,79.9,0.7,27.5*,-1.6,-2.3,-15.3
O=C(C1CC(=O)N(c2ccc(Cl)cc2)C1)N1CCOCC1 (stereo not drawn),85.5,7.6,28.1*,2.0,-2.9,11.4
O=C(Nc1ccccc1Cl)C1CCCN(S(=O)(=O)c2ccc(F)cc2)C1 (stereo not drawn),114.3,1.8,8.8*,1.5,-2.6,1.1
O=C(CN1C(=O)CSc2ccc(S(=O)(=O)N3CCCCC3)cc21)NCc1ccccc1,97.3,-4.0,56.1*,1.1,11.2,-5.5
COCc1nnc(NS(=O)(=O)c2ccc(OC)cc2)s1,nt,nt,nt,nt,-1.7,11.4
CC1(c2nnc(Cc3ccccc3)o2)CC(c2ccc(Cl)cc2)=NO1 (stereo not drawn),nt,3.4,-2.0,11.9,-1.6,-18.4
SMILES,Yeast superoxide,procasp3 activ,LANA-H2A inh,procasp7 counter,ASAP1 GAP inh,ARFGAP1 inh
OC(CNc1nc(-c2cccnc2)nc2ccccc12)c1ccccc1 (stereo not drawn),101.3,-1.1,-1.6,-2.1,-9.9,8.3
OC(c1cccnc1)c1nc(/C=C/c2ccc(C(F)(F)F)cc2)cs1 (stereo not drawn),nt,nt,nt,nt,0.7,10.7
CCOC(=O)c1c(NC(=O)CN2CCCc3ccccc32)sc(C(C)=O)c1C,97.0,6.5,1.4,7.2,8.9,-4.6
NC(=O)c1ncn([C@@H]2O[C@H](C(=O)N[C@H](Cc3c[nH]c4ccccc34)C(=O)N3CCN(CC(=O)N4CCCC4)CC3)[C@@H](O)[C@H]2O)n1,nt,nt,nt,nt,-4.6,-1.6
Cn1c(N)c(C(=O)COC(=O)c2ccccc2C(F)(F)F)c(=O)n(C)c1=O,100.1,-8.0,-3.3,-4.4,7.3,-0.9
COc1cccc2sc(Nc3nc(-c4ccncc4)cs3)nc12,113.5,1.0,-2.0,5.4,3.6,2.2
CC(C)OCCCNC(=O)CN1C(=O)CSc2ccc(S(=O)(=O)N3CCCCC3)cc21,96.9,-8.3,21.7*,-17.8,-12.9,1.5
COc1cc(C(=O)Nc2ccc3nc(N4CCOCC4)sc3c2)cc(OC)c1OC,116.7,3.4,37.4*,-14.9,7.7,18.1
O=C(Nc1cc([N+](=O)[O-])ccc1F)C1CC1,100.4,-6.6,28.6*,5.3,6.7,-4.1
COc1ccc(S(=O)(=O)N2CCC(C(=O)NCCC(=O)NCc3ccccc3OC)CC2)cc1,92.0,1.2,14.2*,-0.5,-1.6,-4.6
COc1ccc2nc(NC(=O)CN(c3ccc(C)cc3)S(=O)(=O)c3c(C)nn(C)c3C)sc2c1,87.5,-0.8,0.4,-3.4,7.1,27.8*
CC1CCC(NC(=O)c2cc(Cl)nc3ccccc23)CC1 (stereo not drawn),98.0,2.2,-4.9,-6.4,8.5,11.3
CSc1ccc(/C=C(\C#N)C(=O)Nc2cccc(C)c2)cc1,92.4,1.2,1.4,-5.5,6.7,-0.6
Nc1ccc(-c2nc3ccc(N)cc3[nH]2)cc1,84.3,-0.2,0.6,-3.1,-4.0,4.3
Nc1cc(=O)[nH]c(SCC(=O)Nc2ccc(Oc3ccccc3)cc2)n1,97.4,-1.3,16.3*,2.2,3.0,-6.6
CC[C@@H]1C/C=C\Cc2ccccc2[C@@H](C(=O)C[C@H](O)CC(C)=O)OC1=O,105.2,6.0,+,-2.5,-2.0,1.4
CC1CCC(C(C)C)C(OC(=O)Cn2c(-c3ccccc3)[n+](C)c3ccccc32)C1 (stereo not drawn),103.7,-4.8,171.8*,7.4,-1.5,3.1
COC(=O)C1=C(C)OC(N)=C(C#N)C1c1ccccc1 (stereo not drawn),95.7,-0.3,-1.9,0.1,3.9,-14.2
C[C@H](CO)N1C[C@H](C)[C@@H](CN(C)S(=O)(=O)c2ccc(F)cc2)Oc2c(NC(=O)Nc3ccc(C(F)(F)F)cc3)cccc2C1=O,109.6,5.9,-2.8,13.8,-8.8,-5.4
O=C(Nc1ccccc1)Nc1csc2ccccc12,62.6*,-3.8,-1.0,1.1,2.6,8.7

# Bioassay records (PubChem)
